Results: ChEMBL document CHEMBL3120102, “Structure-based design, synthesis and biological evaluation of novel anthra[1,2-d]imidazole-6,11-dione homologues as potential antitumor agents” (2013)

Key:
[1] = test system: OVCAR-8; assay: Cytotoxicity against human OVCAR8 cells assessed as growth inhibition after 48 hrs by SRB assay; assay type: functional; conditions: for GI50 / LC50 / TGI: OVCAR-8, 48 h
Method in brief: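 NCI 60-cell-line screen, five-dose stage: each cell line exposed for 48 h to five concentrations spanning five log steps; cellular protein measured by sulforhodamine B colorimetry. A time-zero cell control and plates without drug are used to derive GI50, TGI and LC50 from log-concentration dose-response curves.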

[2] = test system: T47D; assay: Cytotoxicity against human T47D cells assessed as cell growth at 10 uM after 48 hrs by SRB assay; assay type: functional; conditions: read-out: Activity
Method in brief: (§1)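 First stage of the NCI 60 human tumour cell line screen, with each compound tested at a single dose of 10. Cellular protein measured by sulforhodamine B colorimetry after 48 h drug exposure. Growth is calculated against a time-zero cell control and against plates not exposed to drug.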

[3] = test system: BT-549; assay: Cytotoxicity against human BT549 cells assessed as cell growth at 10 uM after 48 hrs by SRB assay; assay type: functional; conditions: BT-549, 48 h, read-out: Activity
Method in brief: (§2)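 NCI 60-cell-line screen, first stage: compound at a single dose of […] (unit as printed) for 48 h. Cellular protein was measured by sulforhodamine B colorimetry. Growth was determined using a time-zero cell control and plates not exposed to drug.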

[4] = test system: DU-145; assay: Cytotoxicity against human DU145 cells assessed as cell growth at 10 uM after 48 hrs by SRB assay; assay type: functional; conditions: DU-145, 48 h, read-out: Activity; method in brief: as §2
[5] = test system: PC-3; assay: Cytotoxicity against human PC3 cells assessed as cell growth at 10 uM after 48 hrs by SRB assay; assay type: functional; conditions: PC-3, 48 h, read-out: Activity
Method in brief: (§3)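 First stage of the NCI 60 human tumour cell line screen: a single dose is tested against every line. Cell growth is read as cellular protein by sulforhodamine B colorimetry after 48 h of drug exposure, with reference to a time-zero control and to untreated plates.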

[6] = test system: SN12C; assay: Cytotoxicity against human SN12C cells assessed as cell growth at 10 uM after 48 hrs by SRB assay; assay type: functional; conditions: read-out: Activity; method in brief: as §3
[7] = test system: RXF 393; assay: Cytotoxicity against human RXF393 cells assessed as cell growth at 10 uM after 48 hrs by SRB assay; assay type: functional; conditions: RXF 393, 48 h, read-out: Activity; method in brief: as §3
[8] = test system: A498; assay: Cytotoxicity against human A498 cells assessed as cell growth at 10 uM after 48 hrs by SRB assay; assay type: functional; conditions: A498, 48 h, read-out: Activity
[9] = Cytotoxicity against human NCI-ADR-RES cells assessed as cell growth at 10 uM after 48 hrs by SRB assay; assay type: functional; conditions: read-out: Activity; method in brief: as §3
[10] = Cytotoxicity against human OVCAR4 cells assessed as cell growth at 10 uM after 48 hrs by SRB assay; assay type: functional; conditions: OVCAR-4, 48 h, read-out: Activity; method in brief: as §3
[11] = Cytotoxicity against human OVCAR5 cells assessed as cell growth at 10 uM after 48 hrs by SRB assay; assay type: functional; conditions: OVCAR-5, 48 h, read-out: Activity; method in brief: as §3
[12] = test system: OVCAR-3; assay: Cytotoxicity against human OVCAR3 cells assessed as cell growth at 10 uM after 48 hrs by SRB assay; assay type: functional; conditions: OVCAR-3, 48 h, read-out: Activity; method in brief: as §3
[13] = Cytotoxicity against human UACC257 cells assessed as cell growth at 10 uM after 48 hrs by SRB assay; assay type: functional; conditions: UACC-257, 48 h, read-out: Activity; method in brief: as §1
[14] = test system: SK-MEL-5; assay: Cytotoxicity against human SK-MEL-5 cells assessed as cell growth at 10 uM after 48 hrs by SRB assay; assay type: functional; conditions: SK-MEL-5, 48 h, read-out: Activity; method in brief: as §3
[15] = test system: Malme-3M; assay: Cytotoxicity against human MALME-3M cells assessed as cell growth at 10 uM after 48 hrs by SRB assay; assay type: functional; conditions: read-out: Activity
[16] = test system: LOX IMVI; assay: Cytotoxicity against human LOXIMVI cells assessed as cell growth at 10 uM after 48 hrs by SRB assay; assay type: functional; conditions: read-out: Activity; method in brief: as §2
[17] = test system: HCT-15; assay: Cytotoxicity against human HCT15 cells assessed as cell growth at 10 uM after 48 hrs by SRB assay; assay type: functional; conditions: HCT-15, 48 h, read-out: Activity
[18] = test system: HCT-116; assay: Cytotoxicity against human HCT116 cells assessed as cell growth at 10 uM after 48 hrs by SRB assay; assay type: functional; conditions: HCT-116, 48 h, read-out: Activity
[19] = test system: HCC 2998; assay: Cytotoxicity against human HCC2998 cells assessed as cell growth at 10 uM after 48 hrs by SRB assay; assay type: functional; conditions: HCC 2998, 48 h, read-out: Activity
[20] = test system: COLO 205; assay: Cytotoxicity against human COLO205 cells assessed as cell growth at 10 uM after 48 hrs by SRB assay; assay type: functional; conditions: COLO 205, 48 h, read-out: Activity
[21] = test system: NCI-H460; assay: Cytotoxicity against human NCI-H460 cells assessed as cell growth at 10 uM after 48 hrs by SRB assay; assay type: functional; conditions: NCI-H460, 48 h, read-out: Activity; method in brief: as §3
[22] = test system: HOP-92; assay: Cytotoxicity against human HOP92 cells assessed as cell growth at 10 uM after 48 hrs by SRB assay; assay type: functional; conditions: HOP-92, 48 h, read-out: Activity; method in brief: as §2
[23] = test system: RPMI-8226; assay: Cytotoxicity against human RPMI8226 cells assessed as cell growth at 10 uM after 48 hrs by SRB assay; assay type: functional; conditions: RPMI-8226, 48 h, read-out: Activity; method in brief: as §3
[24] = test system: MOLT-4; assay: Cytotoxicity against human MOLT4 cells assessed as cell growth at 10 uM after 48 hrs by SRB assay; assay type: functional; conditions: MOLT-4, 48 h, read-out: Activity; method in brief: as §3
[25] = test system: HL-60(TB); assay: Cytotoxicity against human HL-60(TB) cells assessed as cell growth at 10 uM after 48 hrs by SRB assay; assay type: functional; conditions: HL-60, 48 h, read-out: Activity
Method in brief: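 NCI 60-cell panel first-stage screen at a single dose in the HL-60(TB) leukemia line. Cellular protein was measured by sulforhodamine B colorimetry after 48 h of drug exposure. Growth was referenced to a time-zero cell control and to plates not exposed to drug.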

[26] = test system: CCRF-CEM; assay: Cytotoxicity against human CCRF-CEM cells assessed as cell growth at 10 uM after 48 hrs by SRB assay; assay type: functional; conditions: read-out: Activity
[27] = target: Telomerase reverse transcriptase (Homo sapiens) (UniProt O14746); assay: Inhibition of human tert transcriptional activity assessed as SEAP activity at 1 uM after 24 hrs by SEAP reporter assay; design: scale not given: the % may be the effect or the level left
Chain of Telomerase reverse transcriptase (Homo sapiens) (O14746 whole entry): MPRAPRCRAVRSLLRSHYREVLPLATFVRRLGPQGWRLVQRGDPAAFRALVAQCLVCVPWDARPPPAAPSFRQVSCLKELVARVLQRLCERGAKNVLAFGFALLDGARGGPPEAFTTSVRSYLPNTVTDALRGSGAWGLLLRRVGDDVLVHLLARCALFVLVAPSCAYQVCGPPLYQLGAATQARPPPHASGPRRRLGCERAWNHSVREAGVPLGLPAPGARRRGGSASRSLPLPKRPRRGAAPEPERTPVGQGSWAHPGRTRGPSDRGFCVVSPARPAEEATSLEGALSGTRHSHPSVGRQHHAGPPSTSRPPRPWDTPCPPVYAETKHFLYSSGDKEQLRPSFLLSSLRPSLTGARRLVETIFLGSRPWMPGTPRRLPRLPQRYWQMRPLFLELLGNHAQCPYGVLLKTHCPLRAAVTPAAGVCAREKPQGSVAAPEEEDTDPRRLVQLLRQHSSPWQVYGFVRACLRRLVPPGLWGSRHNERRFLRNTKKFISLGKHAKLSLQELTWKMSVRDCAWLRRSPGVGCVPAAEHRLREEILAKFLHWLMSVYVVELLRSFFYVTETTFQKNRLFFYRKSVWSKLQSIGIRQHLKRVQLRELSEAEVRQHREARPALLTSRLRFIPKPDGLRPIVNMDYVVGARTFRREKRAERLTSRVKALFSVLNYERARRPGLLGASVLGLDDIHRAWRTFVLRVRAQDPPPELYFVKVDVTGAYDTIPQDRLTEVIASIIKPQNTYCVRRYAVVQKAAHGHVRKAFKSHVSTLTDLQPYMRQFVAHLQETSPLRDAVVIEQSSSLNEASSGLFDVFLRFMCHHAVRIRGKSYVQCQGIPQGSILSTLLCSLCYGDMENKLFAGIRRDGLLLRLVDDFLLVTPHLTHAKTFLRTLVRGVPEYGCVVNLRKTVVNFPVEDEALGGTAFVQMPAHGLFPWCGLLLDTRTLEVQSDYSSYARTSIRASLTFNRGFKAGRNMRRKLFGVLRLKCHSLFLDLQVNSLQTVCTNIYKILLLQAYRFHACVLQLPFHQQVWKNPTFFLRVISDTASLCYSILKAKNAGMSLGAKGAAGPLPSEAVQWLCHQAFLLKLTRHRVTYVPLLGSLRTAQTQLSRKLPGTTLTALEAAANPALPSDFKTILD
Method in brief: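 Reporter assay for hTERT transcriptional activity using secreted alkaline phosphatase. About 2 × 10³ cells per well were grown for 24 h at 37 °C, then given fresh medium. Buffer was added to the medium: 2 M diethanolamine, 1 mM MgCl2 and 20 mM L-homoarginine. p-Nitrophenyl phosphate was added to 12 mM final. The rate of absorbance increase was read at 405 nm.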

[28] = Cytotoxicity against human H1299 cells assessed as cell viability at 10 uM after 48 hrs by MTT assay; assay type: functional; conditions: NCI-H1299, 48 h, read-out: Activity
Method in brief: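 About 2×10³ H1299 cells per well were grown for 24 h at 37 °C in 5% CO2. Compound was dissolved in DMSO immediately before use, diluted in complete medium and left on cells for 48 h. MTT was then added for 4 h at 37 °C, followed by SDS/DMF lysis buffer for 16 h at 37 °C. Absorbance was read at 550 nm.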

Row | Compound | growth at 10 µM [2] [%] | growth at 10 µM [3] [%] | growth at 10 µM [4] [%] | growth at 10 µM [5] [%] | growth at 10 µM [6] [%] | growth at 10 µM [7] [%] | growth at 10 µM [8] [%] | growth at 10 µM [9] [%] | growth at 10 µM [10] [%] | growth at 10 µM [11] [%] | growth at 10 µM [13] [%] | growth at 10 µM [14] [%] | growth at 10 µM [15] [%] | growth at 10 µM [16] [%] | growth at 10 µM [17] [%] | growth at 10 µM [18] [%] | growth at 10 µM [19] [%] | growth at 10 µM [20] [%] | growth at 10 µM [21] [%] | growth at 10 µM [22] [%] | further results
1 | CCCSc1nc2ccc3c(c2[nH]1)C(=O)c1ccccc1C3=O | 53.7 | 76 | 69.3 | 66.8 | 80.4 | 20.1 | 57.3 | 50.2 | 42.2 | 99.7 | 86.3 | 78.5 | 88.2 | 62.6 | 67.7 | 47.7 | 81.9 | 103 | 68.1 | 17.2 | growth inhibition (GI) [1]: Dose-dependent effect; GI50 [1]: 3.48 µM; LC50 [1]: > 100 µM; TGI [1]: > 100 µM; growth at 10 µM [12]: 62.7%; growth at 10 µM [23]: 71.8%; growth at 10 µM [24]: 68.1%; growth at 10 µM [25]: 74.2%; growth at 10 µM [26]: 70.8%; Activity [27]: 103%; viability at 10 µM [28]: 78%
2 | O=C1c2ccccc2C(=O)c2c1ccc1[nH]c(=S)[nH]c21 | 81.9 | 114 | 99.3 | 78.8 | 88 | 142 | 94.3 | 110 | 91.6 | 129 | 105 | 86.7 | 87.5 | 84 | 83.8 | 96.3 | 114 | 104 | 98.6 | 65.5 | growth at 10 µM [12]: 86.9%; growth at 10 µM [23]: 101%; growth at 10 µM [24]: 109%; growth at 10 µM [25]: 97.6%; growth at 10 µM [26]: 61.9%; Activity [27]: 97%; viability at 10 µM [28]: 99%
3 | O=C1c2ccccc2C(=O)c2c1ccc1nc(SCCN3CCCC3)[nH]c21 | 83.1 | 78.6 | 17.9 | 6.9 | 52.9 | 22.3 | 71.4 | 53.7 | 57.2 | 87.5 | 92.8 | 78.5 | 112 | 11.9 | 40.4 | 38.8 | 71.5 | 17.1 | 34.1 | 35.2 | growth inhibition (GI) [1]: Dose-dependent effect; GI50 [1]: 6.38 µM; LC50 [1]: > 100 µM; TGI [1]: 30.4 µM; growth at 10 µM [23]: -60.2%; growth at 10 µM [24]: 30.9%; growth at 10 µM [25]: 37.4%; growth at 10 µM [26]: -15.4%; Activity [27]: 102%; viability at 10 µM [28]: 89%
4 | O=C1c2ccccc2C(=O)c2c1ccc1nc3n(c21)CCS3 | 73.1 | 87.9 | 68.8 | 93.9 | 74.9 | 46.5 | 73.7 | 84.1 | 89.3 | 105 | 80.6 | 65.9 | 87.6 | 65.9 | 57.1 | 68.4 | 94.8 | 95.2 | 59.5 | 88.7 | growth at 10 µM [23]: 71.7%; growth at 10 µM [24]: 58.4%; growth at 10 µM [25]: 78.8%; growth at 10 µM [26]: 66.8%; Activity [27]: 107%; viability at 10 µM [28]: 128%
